The subject of one experiment is Nucleic Acid. Kind of experiment: Tested for the DNA unwinding concentration that causes a shift of the topoisomers from the original to the middle position between the relaxed and the supercoiled bands. Format: functional. A digest of the protocol:
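Supercoiled pHOT1 DNA (0.25 μg) relaxed with 5 units topo I, 37 °C for 30 min. Drug at various concentrations then added and incubated a further 30 min. Stopped with 1% SDS, proteinase K treatment at 56 °C, and chloroform-isoamyl alcohol extraction. Topoisomers run on 1% agarose in TPE with 0.2 μg/mL chloroquine, 10 V for 20 h. Gel post-stained with ethidium and scanned.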

The next experiment has as its system HT-29. Kind of experiment: The compound was tested for the concentration to inhibit 50% of HT-29 colon cells. Format: functional, cell-based. The conditions noted are these: Homo sapiens. The method in brief:
(§1)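 Exponentially growing cells seeded on day 0. Graded compound concentrations added in duplicate on day 1, then incubated at 37 °C. MTT (1 mg/mL in PBS) given for 4 h at 37 °C and formazan dissolved in 0.4 N HCl/isopropanol. Absorbance read at 570 nm against a 630 nm reference. IC50 derived from the dose-response curve.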

The test system of another experiment is B16. Kind of experiment: The compound was tested for the concentration to inhibit 50% of B16 murine melanoma cells. In kind it is functional, cell-based. The settings on record: Mus musculus. The method in brief: as §1
A further experiment addresses DNA topoisomerase II (Homo sapiens, UniProt P11388+Q02880). Kind of experiment: Inhibition of topoisomerase II as conversion of catenated to decatenated KDNA. In kind it is protein assay. The method in brief: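 kDNA (0.25 μg) preincubated 10 min with varied compound levels in 50 mM Tris-HCl pH 8, 120 mM KCl, 10 mM MgCl₂, 0.5 mM ATP and DTT. Then 2 units human topo II (170-kDa form) added, 37 °C for 30 min. Stopped with sarkosyl stop buffer. Products resolved on 1% agarose with ethidium bromide and quantified by fluorescence scanning.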

A further experiment has as its system MDA-MB-231. Nature of the experiment: The compound was tested for the concentration to inhibit 50% of MDA-231 breast cancer cell lines. In kind it is functional, cell-based. The conditions noted are these: Homo sapiens. The method in brief: as §1
The next experiment has as its system Raji. Kind of experiment: The compound was tested for the concentration to inhibit 50% of Raji lymphoma cells. In kind it is functional, cell-based. The conditions noted are these: Homo sapiens. The method in brief: as §1
A further experiment deals with DU-145. Nature of the experiment: The compound was tested for the concentration to inhibit 50% of DU-145 prostate cells. The settings on record: Homo sapiens. In kind it is functional, cell-based. A digest of the protocol:
as §1

A further experiment relates to NCI-H226. Nature of the experiment: The compound was tested for the concentration to inhibit 50% of H226 non-small cell lung cells. In kind it is functional, cell-based. The settings on record: Homo sapiens. The method in brief: as §1

Structures are written as SMILES.

With `N[C@@H]1CCN(c2c(F)cc3c(=O)c(C(=O)O)cn4c3c2Oc2ccc3ccccc3c2-4)C1`, the DNA unwinding concentration in the experiment on Nucleic Acid was 35 µM. Further, the IC50 (usually the concentration that gives 50% inhibition) turned out to be 0.36 µM with HT-29; 0.68 µM in the experiment on B16; 1.22 µM against DNA topoisomerase II; 0.35 µM with MDA-MB-231; 0.16 µM in the experiment on Raji; 0.36 µM in the experiment on DU-145. Besides, the IC50 in the experiment with NCI-H226 came out at 2.4 µM.

On to `O=C(O)c1cn2c3c(c(N4CCNCC4)c(F)cc3c1=O)Oc1c-2ccc2ccccc12`, for which, in the experiment on Nucleic Acid, the DNA unwinding concentration was over 100 µM. Moreover, the IC50 with HT-29 stood at 0.36 µM; with B16, 0.65 µM; against DNA topoisomerase II, 1.84 µM; with MDA-MB-231 it was 0.38 µM; in the experiment on Raji, 0.21 µM; in the experiment with DU-145, 0.14 µM. In the experiment with NCI-H226, this molecule showed an IC50 of 0.2 µM.

Regarding `N[C@H]1CCN(c2c(F)cc3c(=O)c(C(=O)O)cn4c3c2Oc2c-4ccc3ccccc23)C1`, the DNA unwinding concentration with Nucleic Acid amounted to 10 µM. Further, the IC50 in the experiment with HT-29 is 0.051 µM; with B16, 0.18 µM; against DNA topoisomerase II, 0.49 µM; with MDA-MB-231 it was 0.084 µM; with Raji, 0.02 µM; with DU-145, 0.064 µM. This molecule also gave an IC50 in the experiment with NCI-H226 of 0.027 µM.

Regarding `N[C@H]1CCN(c2c(F)cc3c(=O)c(C(=O)O)cn4c3c2Oc2cc3ccccc3cc2-4)C1`, the DNA unwinding concentration with Nucleic Acid is 13 µM. In addition, the IC50 with HT-29 came out at 0.023 µM; in the experiment with B16, 0.02 µM; on DNA topoisomerase II it was 0.44 µM; in the experiment with MDA-MB-231, 0.01 µM; in the experiment on Raji, 0.029 µM; in the experiment with DU-145, 0.03 µM. Also, 0.014 µM corresponded to half-maximal inhibition with NCI-H226 (IC50).

On to `NC1CCN(c2c(F)cc3c(=O)c(C(=O)O)cn4c3c2Oc2cc3ccccc3cc2-4)C1` (stereo unspecified), for which the concentration for half-maximal inhibition (IC50) in the experiment on HT-29 was 0.028 µM; with B16, 0.1 µM; at DNA topoisomerase II it was 0.77 µM; in the experiment with MDA-MB-231, 0.023 µM; in the experiment on Raji, 0.038 µM; with DU-145, 0.025 µM. Moreover, it took 0.004 µM to reach half-maximal inhibition in the experiment on NCI-H226 (IC50).

As for `O=C(O)c1cn2c3c(c(N4CCNCC4)c(F)cc3c1=O)Oc1cc3ccccc3cc1-2`, the DNA unwinding concentration with Nucleic Acid is over 100 µM. The IC50 with HT-29 was 6.8 µM; with B16, 0.045 µM; against DNA topoisomerase II, 0.64 µM; with MDA-MB-231, over 1000 µM; in the experiment with Raji, 0.0072 µM; in the experiment on DU-145, 0.075 µM. In the experiment with NCI-H226, this molecule registered an IC50 of over 100 µM.

Consider `N[C@@H]1CCN(c2c(F)cc3c(=O)c(C(=O)O)cn4c3c2Oc2cc3ccccc3cc2-4)C1`, for which the DNA unwinding concentration in the experiment with Nucleic Acid stood at 15 µM. In addition, the IC50 in the experiment with HT-29 amounted to 0.022 µM; with B16, 0.14 µM; at DNA topoisomerase II it was 0.42 µM; with MDA-MB-231 it was 0.021 µM; in the experiment with Raji, 0.032 µM; in the experiment on DU-145, 0.048 µM. The IC50 in the experiment with NCI-H226 was determined as 0.022 µM.

As to `O=C(O)c1cn2c3c(c(N4CCNCC4)c(F)cc3c1=O)Oc1ccc3ccccc3c1-2`, the DNA unwinding concentration with Nucleic Acid was over 100 µM. Moreover, the IC50 in the experiment on HT-29 is 2 µM; with B16 it was 2.1 µM; against DNA topoisomerase II it was 9.6 µM; in the experiment with MDA-MB-231 it was 2.2 µM; in the experiment on Raji it was 0.8 µM; in the experiment on DU-145, 0.84 µM. Moreover, the IC50 in the experiment with NCI-H226 amounted to 2.1 µM.

For the molecule `NC1CCN(c2c(F)cc3c(=O)c(C(=O)O)cn4c3c2Oc2ccc3ccccc3c2-4)C1` (stereo unspecified), the IC50 with HT-29 worked out at 0.18 µM; with B16, 0.44 µM; at DNA topoisomerase II, 0.77 µM; with MDA-MB-231 it was 0.15 µM; in the experiment with Raji it was 0.086 µM; with DU-145, 0.2 µM. Also, the IC50 in the experiment with NCI-H226 is 0.14 µM.

Turning to `NC1CCN(c2c(F)cc3c(=O)c(C(=O)O)cn4c3c2Oc2c-4ccc3ccccc23)C1` (stereo unspecified), the IC50 in the experiment with HT-29 came to 0.03 µM; in the experiment on B16 it was 0.04 µM; against DNA topoisomerase II, 0.55 µM; in the experiment with MDA-MB-231, 0.027 µM; with Raji it was 0.018 µM; in the experiment on DU-145, 0.017 µM. In the experiment on NCI-H226, this molecule registered an IC50 of 0.022 µM.

`N[C@H]1CCN(c2c(F)cc3c(=O)c(C(=O)O)cn4c3c2Oc2ccc3ccccc3c2-4)C1`: the DNA unwinding concentration in the experiment with Nucleic Acid was determined as 19 µM. Moreover, the IC50 in the experiment on HT-29 is 0.27 µM; with B16, 0.13 µM; on DNA topoisomerase II, 0.72 µM; in the experiment with MDA-MB-231, 0.19 µM; in the experiment on Raji, 0.082 µM; with DU-145, 0.14 µM. In the experiment on NCI-H226, this molecule came in with an IC50 of 0.13 µM.

Regarding `N[C@H]1CCN(c2c(F)cc3c(=O)c(C(=O)O)cn4c3c2Oc2ccccc2-4)C1`, in the experiment with Nucleic Acid, the DNA unwinding concentration amounted to 50 µM. Further, the IC50 worked out at 0.16 µM with HT-29; 0.17 µM in the experiment on B16; 0.51 µM against DNA topoisomerase II; 0.16 µM in the experiment with MDA-MB-231; 0.05 µM with Raji; 0.16 µM in the experiment with DU-145. In the experiment on NCI-H226, this molecule came in with an IC50 of 0.09 µM.

Consider `N[C@@H]1CCN(c2c(F)cc3c(=O)c(C(=O)O)cn4c3c2Oc2c-4ccc3ccccc23)C1`, for which, in the experiment with Nucleic Acid, the DNA unwinding concentration came out at 3 µM. The IC50 with HT-29 amounted to 0.026 µM; with B16 it was 0.02 µM; at DNA topoisomerase II it was 0.24 µM; in the experiment with MDA-MB-231, 0.005 µM; in the experiment on Raji, 0.034 µM; in the experiment on DU-145 it was 0.03 µM. Inhibition with NCI-H226 was half-maximal at 0.013 µM (IC50).
